For assay [1], the system named is Pseudomonas aeruginosa. The experiment in a line: Antibacterial activity against Pseudomonas aeruginosa assessed as reduction in bacterial cell viability incubated for 24 hrs by two fold serial dilution method. It counts as functional. The method, boiled down:
(§1)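 Broth two-fold serial dilution run to CLSI guidelines. Chloromycin, norfloxacin and fluconazole served as reference drugs.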

Assay [2] relates to Escherichia coli. Briefly: Antibacterial activity against Escherichia coli ATCC 25922 assessed as reduction in bacterial cell viability incubated for 24 hrs by two fold serial dilution method. It counts as functional. Conditions: ATCC 25922, 24 h. The method, boiled down:
as §1

Assay [3] relates to Staphylococcus aureus. The experiment in a line: Antibacterial activity against methicillin resistant Staphylococcus aureus N315 assessed as reduction in bacterial cell viability incubated for 24 hrs by two fold serial dilution method. Conditions: N315, 24 h. It counts as functional. The method, boiled down: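 MIC by two-fold serial dilution following CLSI, with chloromycin and norfloxacin as reference drugs.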

For a further assay, the system named is Klebsiella pneumoniae. Briefly: Antibacterial activity against Klebsiella pneumoniae assessed as reduction in bacterial cell viability incubated for 24 hrs by two fold serial dilution method. It counts as functional. The method, boiled down:
as §1

Assay [4] relates to Staphylococcus aureus. Briefly: Antibacterial activity against Staphylococcus aureus ATCC 29213 assessed as reduction in bacterial cell viability incubated for 24 hrs by two fold serial dilution method. It counts as functional. Conditions: ATCC 29213, 24 h. The method, boiled down: as §1
The next assay relates to Enterococcus faecalis. Briefly: Antibacterial activity against Enterococcus faecalis assessed as reduction in bacterial cell viability incubated for 24 hrs by two fold serial dilution method. It counts as functional. The method, boiled down: as §1
The subject of assay [5] is Staphylococcus aureus. The experiment in a line: Antibacterial activity against Staphylococcus aureus assessed as reduction in bacterial cell viability incubated for 24 hrs by two fold serial dilution method. In kind it is functional. The method, boiled down:
as §1

Assay [6] relates to Aspergillus fumigatus. The experiment in a line: Potency index, ratio of MIC of fluconazole to MIC of compound for antifungal activity against Aspergillus fumigatus assessed as reduction in […] incubated for 24 hrs by two fold serial dilution method. It counts as functional.
The subject of assay [7] is Candida albicans. The experiment in a line: Antifungal activity against Candida albicans assessed as reduction in fungal cell viability incubated for 24 hrs by two fold serial dilution method. It counts as functional. The method, boiled down: as §1
Assay [8] concerns Aspergillus fumigatus. Briefly: Antifungal activity against Aspergillus fumigatus assessed as reduction in fungal cell viability incubated for 24 hrs by two fold serial dilution method. In kind it is functional. The method, boiled down:
as §1

Assay [9] relates to Staphylococcus aureus. Briefly: Antibacterial activity against Staphylococcus aureus ATCC 25923 assessed as reduction in bacterial cell viability incubated for 24 hrs by two fold serial dilution method. It counts as functional. Conditions: ATCC 25923, 24 h. The method, boiled down: as §1
A further assay has as its system Candida parapsilosis. The experiment in a line: Antifungal activity against Candida parapsilosis ATCC 22019 assessed as reduction in fungal cell viability incubated for 24 hrs by two fold serial dilution method. Conditions: Lodderomyces parapsilosis, ATCC 22019, 24 h.
For assay [10], the system named is Candida albicans. The experiment in a line: Antifungal activity against Candida albicans ATCC 90023 assessed as reduction in fungal cell viability incubated for 24 hrs by two fold serial dilution method. It counts as functional. Conditions: ATCC 90023, 24 h. The method, boiled down: as §1
For assay [11], the system named is Pseudomonas aeruginosa. Briefly: Antibacterial activity against Pseudomonas aeruginosa ATCC 27853 assessed as reduction in bacterial cell viability incubated for 24 hrs by two fold serial dilution method. It counts as functional. Conditions: ATCC 27853, 24 h. The method, boiled down:
as §1

Assay [12] relates to Escherichia coli. The experiment in a line: Antibacterial activity against Escherichia coli assessed as reduction in bacterial cell viability incubated for 24 hrs by two fold serial dilution method. It counts as functional. The method, boiled down:
as §1

The test system of a further assay is Candida tropicalis. Briefly: Antifungal activity against Candida tropicalis assessed as reduction in fungal cell viability incubated for 24 hrs by two fold serial dilution method. In kind it is functional. The method, boiled down:
as §1

The subject of another assay is Acinetobacter baumannii. Briefly: Antibacterial activity against Acinetobacter baumannii assessed as reduction in bacterial cell viability incubated for 24 hrs by two fold serial dilution method. In kind it is functional. The method, boiled down: as §1
Assay [13] relates to Staphylococcus aureus. The experiment in a line: Antibacterial activity against methicillin resistant Staphylococcus aureus assessed as fold change after 16 serial passages at 0.5 times of MIC incubated for 12 hrs by sequential passaging method. In kind it is functional.

We go through 4 compounds from ChEMBL document CHEMBL4351006, “A new exploration towards aminothiazolquinolone oximes as potentially multi-targeting antibacterial agents: Design, synthesis and evaluation acting on microbes, DNA, HSA and topoisomerase IV” (Eur J Med Chem, 2019).

The MIC is the lowest concentration that inhibits growth of the organism.

Molecules are shown by their SMILES. In brackets after ≈: the same amount, converted by molar mass.

For the compound `CCn1cc(-c2csc(N)n2)c(=O)c2cc(F)c(N3CCN(C/C(C)=N/NC(N)=O)CC3)cc21`, the MIC in the assay on Pseudomonas aeruginosa [1] worked out at 263 µM (≈ 128 µg/mL); in the assay on Escherichia coli [2], 263 µM (≈ 128 µg/mL); in the assay with Staphylococcus aureus [3] it was 66 µM (≈ 32.1 µg/mL); with Klebsiella pneumoniae, 526 µM (≈ 256 µg/mL); with Staphylococcus aureus [4], 263 µM (≈ 128 µg/mL); with Enterococcus faecalis it was 526 µM (≈ 256 µg/mL). Further, the MIC with Staphylococcus aureus [5] is 263 µM (≈ 128 µg/mL); with Candida albicans [7], 526 µM (≈ 256 µg/mL); with Aspergillus fumigatus [8], 263 µM (≈ 128 µg/mL); with Staphylococcus aureus [9], 132 µM (≈ 64.2 µg/mL); in the assay with Candida parapsilosis it was 66 µM (≈ 32.1 µg/mL); with Candida albicans [10] it was 132 µM (≈ 64.2 µg/mL). For the same compound, the MIC with Pseudomonas aeruginosa [11] is 132 µM (≈ 64.2 µg/mL); in the assay on Escherichia coli [12], 263 µM (≈ 128 µg/mL); with Candida tropicalis, 132 µM (≈ 64.2 µg/mL); in the assay with Acinetobacter baumannii it was 263 µM (≈ 128 µg/mL). Further, the Ratio with Aspergillus fumigatus [6] worked out at 3.
On to `CCn1cc(-c2csc(N)n2)c(=O)c2cc(F)c(N3CCN(C/C(C)=N/O)CC3)cc21`, for which the minimum inhibitory concentration (MIC) worked out at 288 µM (≈ 128 µg/mL) with Pseudomonas aeruginosa [1]; 72 µM (≈ 32 µg/mL) in the assay on Escherichia coli [2]; 72 µM (≈ 32 µg/mL) with Staphylococcus aureus [3]; 72 µM (≈ 32 µg/mL) in the assay on Klebsiella pneumoniae; 144 µM (≈ 64 µg/mL) with Staphylococcus aureus [4]; 288 µM (≈ 128 µg/mL) with Enterococcus faecalis. Besides, the MIC is 72 µM (≈ 32 µg/mL) in the assay on Staphylococcus aureus [5]; 72 µM (≈ 32 µg/mL) with Candida albicans [7]; 288 µM (≈ 128 µg/mL) with Aspergillus fumigatus [8]; 36 µM (≈ 16 µg/mL) in the assay with Staphylococcus aureus [9]; 72 µM (≈ 32 µg/mL) in the assay on Candida parapsilosis; 72 µM (≈ 32 µg/mL) with Candida albicans [10]. In addition, the MIC with Pseudomonas aeruginosa [11] was found to be 144 µM (≈ 64 µg/mL); in the assay with Escherichia coli [12], 288 µM (≈ 128 µg/mL); in the assay with Candida tropicalis, 288 µM (≈ 128 µg/mL); in the assay on Acinetobacter baumannii it was 288 µM (≈ 128 µg/mL).
On to `CCn1cc(C(=O)O)c(=O)c2cc(F)c(N3CCNCC3)cc21` [NORFLOXACIN], for which the MIC in the assay on Pseudomonas aeruginosa [1] is 6 µM (≈ 1.92 µg/mL); in the assay on Escherichia coli [2] it was 25 µM (≈ 7.98 µg/mL); in the assay on Staphylococcus aureus [3], 25 µM (≈ 7.98 µg/mL); in the assay on Klebsiella pneumoniae, 13 µM (≈ 4.15 µg/mL); in the assay with Staphylococcus aureus [4] it was 3 µM (≈ 0.958 µg/mL); with Enterococcus faecalis, 13 µM (≈ 4.15 µg/mL). For the same compound, the MIC with Staphylococcus aureus [5] was 6 µM (≈ 1.92 µg/mL); with Staphylococcus aureus [9], 3 µM (≈ 0.958 µg/mL); in the assay on Pseudomonas aeruginosa [11], 2 µM (≈ 0.639 µg/mL); in the assay on Escherichia coli [12] it was 50 µM (≈ 16 µg/mL); in the assay with Acinetobacter baumannii it was 25 µM (≈ 7.98 µg/mL). In addition, the “fold change (FC)” value in the assay on Staphylococcus aureus [13] turned out to be 16.
On to `CCn1cc(-c2csc(N)n2)c(=O)c2cc(N3CCN(C/C(=N/OC)c4ccc(OC)cc4)CC3)c(Cl)cc21`, for which the MIC in the assay on Pseudomonas aeruginosa [1], in the assay with Escherichia coli [2], with Staphylococcus aureus [3], in the assay with Klebsiella pneumoniae, with Staphylococcus aureus [4] and in the assay on Enterococcus faecalis was 451 µM (≈ 256 µg/mL) in each case. Besides, the MIC with Staphylococcus aureus [5] was 451 µM (≈ 256 µg/mL); in the assay with Candida albicans [7], 451 µM (≈ 256 µg/mL); with Aspergillus fumigatus [8], 451 µM (≈ 256 µg/mL); in the assay with Staphylococcus aureus [9], 451 µM (≈ 256 µg/mL); in the assay with Candida parapsilosis it was 451 µM (≈ 256 µg/mL); with Candida albicans [10], 226 µM (≈ 128 µg/mL). Moreover, the MIC was 451 µM (≈ 256 µg/mL) in the assay on Pseudomonas aeruginosa [11], 451 µM (≈ 256 µg/mL) with Escherichia coli [12], 226 µM (≈ 128 µg/mL) in the assay with Candida tropicalis and 451 µM (≈ 256 µg/mL) with Acinetobacter baumannii.
